The nature of series [1]: melting temperature; fluorescence melt of hairpins on a sequencing array, two-state fit, raised by 9.35 °C to match UV melts. Particulars: sodium 0.088 M. An outline of the steps:
(§1)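 On a sequenced MiSeq flow cell, library hairpins with annealed Cy3 and quencher oligos were imaged for Cy3 fluorescence in 2.5 °C steps up to 60 °C, in 50 mM Na-HEPES pH 8.0, 25 mM NaCl. Normalisation used pre-quench Cy3 and control constructs. Bootstrapped two-state fits gave melting temperature and folding enthalpy, combined by inverse variance across four replicates and with fitted temperatures raised by 9.35 °C to match UV melts.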

The nature of series [2]: folding enthalpy; higher = less favourable; fluorescence melt of hairpins on a sequencing array, two-state fit. The following applies: sodium 0.088 M. The method, boiled down: as §1

The values below come from the array DNA melting data of Ke et al. (doi:10.1101/2024.01.08.574731).

Take GAGAAGCGAAAGCTCTC (((.(((....)))))): the Tm in series [1] was determined as 50.2 °C. In series [2], the folding enthalpy is -20.1 kcal/mol.
As for GATTTGGGAAACCAAACC (.(((((....))))).), the Tm in series [1] was found to be 34 °C. The folding enthalpy in series [2] was -19.4 kcal/mol.
For GGCTGGGGAAACTCGGCC (((.(.(....).).))), in series [1], the Tm came out at 49.4 °C. Also, the folding enthalpy in series [2] is -36.5 kcal/mol.
On the same counts, the results for GATCTGCTGCCAGATC ((((((....)))))) are 49.8 °C and -39.2 kcal/mol.
On the same counts, the results for GATCGCTAAGCGATC ((((((...)))))) are 67.9 °C and -33.5 kcal/mol.
On the same counts, the results for GCATCGCGAAAGCGCGGC ((..(((....)))..)) are 44.7 °C and -14.8 kcal/mol.
On to GCCAGAGCGAAAGCTGGC (((..(((....)))))), for which, in series [1], the Tm was found to be 60 °C. In addition, the folding enthalpy in series [2] was -31.3 kcal/mol.
Regarding GGTACTGGAAACAGTGCC ((.((((....)))).)), the Tm in series [1] worked out at 54.9 °C. Also, the folding enthalpy in series [2] was -41.8 kcal/mol.
On the same counts, the results for GTCTAGGGAAACTTAGAC (((((.(....).))))) are 37.4 °C and -36.3 kcal/mol.
On the same counts, the results for GCGAAATTTCGC ((((....)))) are 51.7 °C and -42.6 kcal/mol.
Regarding GTACTCTCGAAAGAGTAC (((..(((....)))))), in series [1], the Tm was determined as 52.5 °C. Further, in series [2], the folding enthalpy is -36.9 kcal/mol.
GGAGAGCGAAAGCTATCC (((.(((....))).))): the Tm in series [1] is 57.6 °C. Besides, the folding enthalpy in series [2] is -42.1 kcal/mol.
Regarding GCGACCGGTCGC ((((....)))), the Tm in series [1] worked out at 62 °C. Also, in series [2], the folding enthalpy is -55.6 kcal/mol.
As for GCACGGCGAAAGCGGCGC ((.(.((....)).).)), the Tm in series [1] was found to be 57 °C. In addition, the folding enthalpy in series [2] is -24.1 kcal/mol.
With GAGCCCACGAAAGTGCTC (((..(((....)))))), in series [1], the Tm was found to be 35.8 °C. Moreover, the folding enthalpy in series [2] was -16 kcal/mol.
Regarding GGAAAAGCGAAAGCTTCC (((..(((....)))))), the Tm in series [1] is 40.5 °C. Also, the folding enthalpy in series [2] was -15.1 kcal/mol.
Consider GGTTATCGAAAGATGACC (((.(((....))).))), for which the Tm in series [1] is 51.7 °C. The folding enthalpy in series [2] is -48.6 kcal/mol.
In the case of GCTCAGCGAAAGCCAAGC (((..((....))..))), the Tm in series [1] was found to be 41 °C. For the same sequence, in series [2], the folding enthalpy was -16.4 kcal/mol.
On the same counts, the results for GAATGCGGAAACGCGTTC (((.(((....))).))) are 54.2 °C and -37.5 kcal/mol.
With GTAAAACCGAAAGGTTAC (((..(((....)))))), in series [1], the Tm is 31 °C. Further, in series [2], the folding enthalpy is -14.9 kcal/mol.
For the sequence GTCATGGGAAACCACGAC (((.(((....))).))), in series [1], the Tm came out at 39.9 °C. Also, the folding enthalpy in series [2] was -31.9 kcal/mol.
On the same counts, the results for GATCAGTCTTCTGATC ((((((....)))))) are 51.2 °C and -37.8 kcal/mol.
On the same counts, the results for ACTGTGAAAACAGT (((((....))))) are 46.1 °C and -21.8 kcal/mol.
For the sequence GATCATTGCATGATC ((((((...)))))), the Tm in series [1] stood at 50.4 °C. The folding enthalpy in series [2] is -34 kcal/mol.
On the same counts, the results for GGCTACGAAAGTAGGGCC ((((((....)))..))) are 47.1 °C and -15.7 kcal/mol.
Turning to GAGAGCGAAAGCTATCTC ((((((....)))..))), the Tm in series [1] turned out to be 51.2 °C. Also, the folding enthalpy in series [2] was -22.4 kcal/mol.
GGCTAGGGAAACCCAGCC ((((.((....)).)))): the Tm in series [1] amounted to 52.1 °C. Also, the folding enthalpy in series [2] is -39.4 kcal/mol.
On the same counts, the results for GGTTTTGGAAACGAAACC (((((.(....).))))) are 47.5 °C and -43.9 kcal/mol.
With GATCTTAAGGAAGATC ((((((....)))))), the Tm in series [1] was determined as 39.1 °C. In addition, the folding enthalpy in series [2] was -23.1 kcal/mol.
On the same counts, the results for GCTCCGACGAAAGTCAGC (((..(((....)))))) are 32.2 °C and -13.3 kcal/mol.
Take AACAGGAAACTGTT (((((....))))): the Tm in series [1] was 40.5 °C. The folding enthalpy in series [2] was -14.7 kcal/mol.
GATCTATATTTAGATC ((((((....)))))): in series [1], the Tm came to 43.1 °C. The folding enthalpy in series [2] was -34.6 kcal/mol.
As for GTACGCGAAAGCGAGTAC ((((((....)))..))), the Tm in series [1] stood at 41.1 °C. Further, the folding enthalpy in series [2] was -13.8 kcal/mol.
On the same counts, the results for GTTCGACCGAAAGGTAAC (((..(((....)))))) are 27.3 °C and -10.9 kcal/mol.
On the same counts, the results for GCTACGCGAAAGCGAGGC ((..(((....)))..)) are 53.3 °C and -15.1 kcal/mol.
Take GAACTAGGAAACCAGTTC (((((.(....).))))): the Tm in series [1] came to 33.9 °C. The folding enthalpy in series [2] is -28.3 kcal/mol.
On the same counts, the results for GATCTCTTGTGAGATC ((((((....)))))) are 53.1 °C and -48.6 kcal/mol.
With GTGCAGTCGAAAGACCAC (((..(((....)))))), in series [1], the Tm turned out to be 38.7 °C. The folding enthalpy in series [2] was -16.4 kcal/mol.
On the same counts, the results for GATCTCAGCGGAGATC ((((((....)))))) are 53.7 °C and -38.3 kcal/mol.
On the same counts, the results for GTGCATCGAAAGATACAC (((.(((....))).))) are 47 °C and -35.2 kcal/mol.
Regarding CGTGGTCGGAAACGAACG (((..(((....)))))), the Tm in series [1] worked out at 30.5 °C. For the same sequence, the folding enthalpy in series [2] was -16.3 kcal/mol.
With GCAGCCGCGAAAGCGTGC (((..(((....)))))), in series [1], the Tm came out at 48.4 °C. Moreover, in series [2], the folding enthalpy is -8.84 kcal/mol.
On the same counts, the results for GTTACAGAAATGTAAC ((((((....)))))) are 46.1 °C and -33.4 kcal/mol.
On the same counts, the results for GCTTACGGAAACGCAAGC ((((.((....)).)))) are 46 °C and -44.1 kcal/mol.
On the same counts, the results for GCCGGTCGAAAGACGGC (((.(((....)))))) are 67.6 °C and -30.1 kcal/mol.
Regarding GTCACTCGAAAGAGCGAC (((.(((....))).))), in series [1], the Tm amounted to 51.5 °C. Besides, the folding enthalpy in series [2] is -43.5 kcal/mol.
On the same counts, the results for GTAATCGAAAGATTAC ((((((....)))))) are 53.3 °C and -48.2 kcal/mol.
GCCTGGCGAAAGCCAAGC ((.((((....)))).)): the Tm in series [1] amounted to 57.7 °C. In addition, the folding enthalpy in series [2] is -17.5 kcal/mol.
Consider GGGTAAGGAAACTTATCC ((.((((....)))).)), for which the Tm in series [1] came to 40.1 °C. Besides, in series [2], the folding enthalpy was -29.2 kcal/mol.
Take GAACCCGAAAGGGAGTTC ((((((....)))..))): in series [1], the Tm amounted to 40 °C. The folding enthalpy in series [2] was -13.7 kcal/mol.
On the same counts, the results for GATCTGCGTTCAGATC ((((((....)))))) are 48.8 °C and -37.5 kcal/mol.
With GATCGATGGTTCGATC ((((((....)))))), in series [1], the Tm was found to be 51.2 °C. In addition, the folding enthalpy in series [2] is -43 kcal/mol.
On the same counts, the results for GCCGATGGAAACATCAGC ((.((((....)))).)) are 41.5 °C and -24.5 kcal/mol.
In the case of GATCTTTCACAAGATC ((((((....)))))), the Tm in series [1] was found to be 43.1 °C. For the same sequence, the folding enthalpy in series [2] was -30.5 kcal/mol.
On the same counts, the results for GATCGAGGAAACTTGGTC ((.(.((....)).).)) are 22.6 °C and -8.03 kcal/mol.
